Experimental data pooled from the literature.
Lines come from different studies, so protocols differ.
Target: Cholinesterase (BCHE, Equus caballus, UniProt P81908)
Effect on: enzyme activity
Mode: inhibitor

SMILES | technique | IC50
CC=C1[C@H]2C=C(C)C[C@]1(N)c1ccc(OC)nc1C2 | Ellman | 904 µM
CCOc1ccc(C=NNC(=S)NCC(=O)c2ccc(Cl)cc2Cl)cc1 | Ellman | 331 µM
CC(=O)N1CCN(c2nccc(NCCc3ccccc3)n2)CC1 | – | > 100 µM
O=C(NCCCNc1c2c(nc3ccccc13)CCCC2)c1ccccc1O | Ellman | 0.129 µM
CC=C1[C@H]2C=C(C)C[C@]1(N)c1cc(C)c(=O)[nH]c1C2 | Ellman | 486 µM
CC(C)(C)OC(=O)N1CCN(c2nccc(NCc3ccccc3)n2)CC1 | – | > 100 µM
CC=C1[C@H]2C=C(C)C[C@]1(N)c1cc(CC)c(=O)[nH]c1C2 | Ellman | 60.4 µM
C#CCNc1nc(NCCCCC2CCN(Cc3ccccc3)CC2)c(C#N)cc1C#N | Ellman | 0.511 µM
CCOc1ccc(C=NNC(=S)NCC(=O)c2ccc(-c3ccccc3)cc2)cc1 | Ellman | 501 µM
C#CCN(C)c1nc(NCCCCC2CCN(Cc3ccccc3)CC2)c(C#N)c(-c2ccccc2)c1C#N | Ellman | 0.22 µM
CCOc1ccc(C=NNC(=S)NCC(=O)c2cccc(C)c2)cc1 | Ellman | 300 µM
